Assay outcomes as filed in PubChem.
PAFAH2 FP inh: PAFAH2 enzyme inhibitors, primary screen, biochemical, fluorescence polarization, human | Platelet-activating factor acetylhydrolase 2, cytoplasmic (Homo sapiens), Q99487 | recombinant PAFAH2, FP-rhodamine activity probe | inhibition, % at 3.39 µM | 340,000 tested, 0.99% active;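 active = inhibition above the mean over all tested compounds plus 3 SD, cut at about 30% in these data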;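 note: inhibitors block probe labeling of enzyme so polarization drops; 0% = enzyme with DMSO and 100% = wells lacking PAFAH2 protein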
Apaf-1 inh: inhibitors of human Apaf-1 apoptosome, primary screen, biochemical, DEVD-Rh110 fluorescence, uHTS; reconstituted apoptosome caspase-3 activity; AID 489030, 2010; 330,000 tested, 0.71% active; inhibition, % at 20 µM; active = inhibition of at least 40% at 20 µM;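 note: plate controls were DMSO wells for no effect and DEVD-CHO caspase inhibitor wells for full effect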
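detection = Rh110 fluorescence intensity | test system = biochemical Apaf-1 apoptosome reconstitution | also added = cytochrome c and DEVD-Rh110 substrate | schedule = 30 min plus 50 min, RT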
PREPL inh: PREPL enzyme inhibitors, primary screen, biochemical, fluorescence polarization | Prolyl endopeptidase-like (Homo sapiens), Q4J6C6 | recombinant PREPL, fluorescence polarization activity-based probe | inhibition, % at 5.96 µM | 320,000 tested, 0.68% active | AID 2751, 2010; in the data active = inhibition above about 43%;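 note: 0% = enzyme with DMSO and 100% = wells lacking enzyme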
pPAFAH inh: pPAFAH enzyme inhibitors, primary screen, biochemical, fluorescence polarization, human | Platelet-activating factor acetylhydrolase (Homo sapiens), Q13093 | recombinant pPAFAH, FP-rhodamine probe fluorescence polarization | inhibition, % at 3.39 µM | 330,000 tested, 1.5% active;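 active = inhibition above the mean inhibition across the screen plus 3 SD, cut at about 25% in these data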;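 note: inhibitors block binding of the rhodamine activity-based probe so polarization drops; 0% = enzyme with DMSO and 100% = wells lacking pPAFAH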
Target sequence (Q13093 whole entry, looked up): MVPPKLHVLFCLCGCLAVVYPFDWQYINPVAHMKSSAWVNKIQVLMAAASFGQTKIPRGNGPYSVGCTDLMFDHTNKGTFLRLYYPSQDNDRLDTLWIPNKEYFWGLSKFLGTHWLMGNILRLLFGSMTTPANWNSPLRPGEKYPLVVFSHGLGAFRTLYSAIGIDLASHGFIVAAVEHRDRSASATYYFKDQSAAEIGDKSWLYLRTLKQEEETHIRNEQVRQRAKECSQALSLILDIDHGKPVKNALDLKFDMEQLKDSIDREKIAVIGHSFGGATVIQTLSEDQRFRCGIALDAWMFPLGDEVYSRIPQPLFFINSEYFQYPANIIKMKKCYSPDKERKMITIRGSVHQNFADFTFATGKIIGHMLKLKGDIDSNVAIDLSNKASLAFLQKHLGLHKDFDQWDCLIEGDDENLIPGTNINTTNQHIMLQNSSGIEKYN
PAFAH1B3 inh: PAFAH1B3 enzyme inhibitors, primary screen, biochemical, fluorescence polarization, human; Platelet-activating factor acetylhydrolase IB subunit alpha1 (Homo sapiens), Q15102; recombinant PAFAH1B3, FP-rhodamine probe; inhibition, % at 3.39 µM; 340,000 tested, 0.28% active;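 active = inhibition above the screen-wide average of all tested compounds plus 3 SD, cut at about 25% in these data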;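 note: 0% = enzyme with DMSO only and 100% = wells lacking PAFAH1B3 protein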
PAFAH1B2 inh: PAFAH1B2 enzyme inhibitors, primary screen, biochemical, fluorescence polarization, human. Platelet-activating factor acetylhydrolase IB subunit alpha2 (Homo sapiens), P68402. recombinant PAFAH1B2, FP-rhodamine activity probe. inhibition, % at 3.39 µM. 340,000 tested, 1.2% active;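 active = inhibition above the mean of all tested compounds plus 3 SD, cut at about 24% in these data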;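 note: 0% = enzyme with DMSO and 100% = wells lacking PAFAH1B2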
* hit, by the source's call; nt = no result shown. Shown are actives, neighbours in structure and some others; about 3.5% of the full set was active somewhere.

SMILES	PAFAH2 FP inh	Apaf-1 inh	PREPL inh	pPAFAH inh	PAFAH1B3 inh	PAFAH1B2 inh
Nc1ccc2nc(N3CCOCC3)sc2c1	-2	17	46*	2	6	-1
CCC(c1ccc(O)c(O)c1)C(CC)c1ccc(O)c(O)c1 (centres undefined)	-2	nt	nt	nt	-4	27*
CCOC(=O)c1c(NC(=O)c2nn(C)cc2[N+](=O)[O-])sc(C)c1C	-20	1	7	-3	-29	-12
CO/N=C(/CNC(=O)c1cccc(Cl)c1)c1ccc(Cl)cc1	-4	3	-9	1	6	3
COc1cccc(NC(=O)CN(C)C(=O)CSCC(=O)Nc2ccc(C)cc2)c1	0	-1	3	-6	0	-2
COc1ccc(C2(O)CC3CCC(C2)N3c2nc(C)cc(C)c2C#N)cc1 (centres undefined)	1	7	-7	-1	5	-1
CCOC(=O)c1cnc2ccc(C)cc2c1N(C)Cc1ccccc1	-6	18	13	25*	-4	4
CCN(CC)c1ccc(N=Cc2ccccc2[N+](=O)[O-])cc1	4	62*	13	33*	10	0
O=C(O)c1cccc(NC(CNS(=O)(=O)c2ccc(Cl)cc2)c2ccccc2)c1 (centres undefined)	18	22	29	26*	11	75*
CCc1ccc2[nH]c(O)c(N=NC3=NC(=O)CS3)c2c1	-5	-8	15	24	9	34*
COc1ccc(N2CCN(S(=O)(=O)c3cccc4cccnc34)CC2)cc1	4	-1	8	4	-1	-3
O=S(=O)(Nc1cc(Sc2cccc3cccnc23)c(O)c2ccccc12)c1ccc(F)cc1	nt	nt	16	34*	nt	nt
COc1cccc(/C=N/NC(=O)c2[nH]c(C)c(C(=O)N/N=C/c3cccc(OC)c3O)c2C)c1O	-5	15	31	28*	45*	7
Cc1cccc(N2CC(C(=O)Nc3ccc(N4CCOCC4)cc3)CC2=O)c1C (centres undefined)	-2	3	11	2	12	4
O=c1/c(=C\c2cc([N+](=O)[O-])cc([N+](=O)[O-])c2O)sc2nc3ccccc3n12	14	9	8	26*	1	4
O=C1CN(C(=O)COc2ccc([N+](=O)[O-])cc2Cl)c2ccccc2N1	1	1	-20	-1	5	-2
O=S(=O)(c1ccc(Cl)cc1)N1CCN(Cc2ccncc2)CC1	1	5	2	-1	6	24*
O=C(O)c1ccccc1C(=O)NCCc1c(C(=O)O)[nH]c2ccc(Cl)cc12	6	-1	-5	3	7	33*
CN(C)c1ccsc1C(=O)NNS(=O)(=O)c1ccc(Cl)cc1	2	-5	2	-1	2	32*
Cc1cc(C)n(-c2ccc(C(=O)OCC(=O)NCc3ccc(F)cc3)cc2)n1	25	6	13	28*	3	6
CC1CCN(S(=O)(=O)c2ccc(NC(=O)[C@@H]3CCCC[C@@H]3C(=O)O)cc2)CC1	4	0	11	1	1	48*
CC(C)c1cc(Nc2cccc(O)c2)cc(C(C)C)c1O	nt	16	12	26*	nt	nt
COc1ccccc1-c1cc(-c2ccc(O)cc2)nc(N)c1C#N	33*	10	9	30*	3	6
O=C(COC(=O)c1ccco1)NC12CC3CC(CC(C3)C1)C2	-1	-5	14	0	-1	-1
O=C(NCCOc1ccccc1)C1=CC=CN2CCS(=O)(=O)N=C12	4	1	21	2	6	5
SMILES	PAFAH2 FP inh	Apaf-1 inh	PREPL inh	pPAFAH inh	PAFAH1B3 inh	PAFAH1B2 inh
O=C(c1ccc(Cn2c(=S)[nH]c3cc4c(cc3c2=O)OCO4)cc1)N1CCN(c2ccccc2)CC1	-2	11	1	7	-4	1
CC(C)c1ccc(C(CC(=O)c2ccc(Cl)cc2)C(=O)O)cc1 (centres undefined)	-14	11	-5	5	-2	38*
O=C(Nc1ccc(N2CCOCC2)nc1)c1ccccc1Cl	-4	-2	14	-2	-1	-1
COc1cc(/C=N/NC(=O)c2cc(C34CC5CC(CC(C5)C3)C4)[nH]n2)ccc1O	16	20	19	10	13	30*
C=CCOc1ccc(CNc2ccc3[nH]c(=O)[nH]c3c2)cc1OC	5	nt	nt	nt	11	0
Nc1ccc2c(c1)C(=O)c1ccccc1-2	6	-2	6	3	5	3
Cn1cc(C(=O)NCCN2CCN(c3cccc(Cl)c3)CC2)c2c3ccccc3n(C)c2c1=O	-4	29	46*	0	11	2
Cc1ccc(NC(=O)COC(=O)c2oc3ccccc3c2C)cc1S(=O)(=O)N1CCOCC1	23	11	nt	nt	3	1
O=C(COC(=O)C1CCN(c2ccc(C(F)(F)F)cn2)CC1)NCc1ccc(Cl)cc1Cl	7	27	-5	5	0	2
CCOC(=O)c1c2ccc(OCC(=O)N/N=C/c3ccc(C)cc3)cc2n2ccccc12	4	35	28	8	10	3
NCCSc1c(-c2ccc(F)cc2)[nH]c2ccccc12	-1	-18	27	0	1	0
CCOC(=O)C1CCN(C(=O)CCc2nc3sc4c(c3c(=O)[nH]2)CCCC4)CC1	9	16	26	16	1	-12
Cc1sc(NC(=O)C2CCCCC2C(=O)O)c(C(N)=O)c1-c1ccc(C(C)(C)C)cc1 (centres undefined)	7	4	-7	-7	-3	26*
O=C(COC(=O)CCNS(=O)(=O)c1ccccc1F)Nc1nnc(-c2ccccc2)o1	10	5	-3	33*	11	1
CC1CCCCC1NC(=O)c1ccc(S(=O)(=O)N2CCCC2)cc1 (centres undefined)	-2	8	-2	3	8	2
Cc1ccc(-c2[nH]c(-c3ccc(C(=O)O)cc3)nc2-c2ccccc2)cc1	2	4	3	31*	1	6
Cc1ccc(NC(=O)NCc2cccnc2)cc1C	2	9	-5	2	0	-1
CC(C)(C)c1ccc(OCCC(=O)Nc2cccc(S(=O)(=O)NC3=NCCCCC3)c2)cc1	-3	30	nt	nt	4	1
CCn1cc(/C=N\NC(=O)c2ccc(F)cc2)cn1	-4	-1	3	1	5	1
CC1(C)CC(=O)c2cnc(N)nc2C1	0	5	-17	-1	-1	0
COc1ccc(NS(=O)(=O)c2cccc(C(=O)NCC3(N4CCCCC4)CCCCC3)c2)cc1	-2	-4	2	32*	7	-1
